Measured values taken from ChEMBL document CHEMBL3407477, “Synthesis and biological evaluation of compact, conformationally constrained bifunctional opioid agonist - neurokinin-1 antagonist peptidomimetics” (Eur J Med Chem, 2015).
The source made the active and inactive calls.

Assays:
Rattus norvegicus [1] = species on record: Rattus norvegicus; experiment: Reduction of hyperalgesia in Wistar rat chronic constriction injury model at 1 nmol, it measured 7 days post CCI challenge by cold plate test; format: functional, organism-based
Outline: (§1)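 In catheterized male Wistar rats with sciatic CCI, a single i.t. dose in water for injection was given on day 7. Thermal hyperalgesia was measured 30 min later as latency to hind-paw shake on a 5 °C cold plate. Data are %MPE, 6-12 rats/group, ANOVA with Bonferroni.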

Rattus norvegicus [2] = species on record: Rattus norvegicus; experiment: Antiallodynic effect in Wistar rat chronic constriction injury model at 1 nmol, it measured 7 days post CCI challenge by Von Frey test; format: functional
Outline: (§2)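 Male Wistar rats (300-350 g) with i.t. catheters (L4-L6) had CCI made by four loose silk ligatures on the right sciatic nerve. On day 7 they received a single i.t. dose in water for injection. Mechanical allodynia was measured 30 min later with an automatic von Frey device (0.5-26 g) on the midplantar hind paw. Data are %MPE, 6-12 rats/group, ANOVA with Bonferroni.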

Rattus norvegicus [3] = species on record: Rattus norvegicus; experiment: Antinociceptive activity in Wistar rat at 1 nmol, it after 30 mins by tail flick test; format: functional
Outline: (§3)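 Naive male Wistar rats (250-300 g) with i.t. catheters received a single i.t. injection in water for injection (5 µl plus 10 µl flush), 7 days after catheter implantation. Tail-flick latency to a light-bulb heat stimulus at two-thirds of tail length was read 30 min post-dose (timepoints up to 180 min), with a 9 s cut-off. Data are %MPE = (TL-BL)/(cut-off-BL)×100, 7-12 rats/group, ANOVA with Bonferroni.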

Rattus norvegicus [4] = experiment: Antiallodynic effect in Wistar rat chronic constriction injury model assessed as cross tolerance developement pretreated with morphine at 3.5 nmol, it qd for 6 days administered from 7 days post CCI challenge to day 13 measured 30 mins post compound challenge by cold plate test; format: functional, organism-based
Outline: (§4)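 CCI Wistar rats were made tolerant by 6 days of once-daily i.t. dosing (morphine 3.5 nmol or hybrid 1 nmol). On day 13 they received a single i.t. challenge (morphine 3.5 nmol or hybrid 1 nmol) against repeated-vehicle controls. Von Frey and cold plate tests were run 30 min later. Data are %MPE, 6-8 rats/group, ANOVA with Bonferroni.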

Rattus norvegicus [5] = species on record: Rattus norvegicus; experiment: Antiallodynic effect in Wistar rat chronic constriction injury model at 0.1 to 1 nmol, it measured 7 days post CCI challenge by Von Frey test; format: functional, organism-based; outline: as §2
Rattus norvegicus [6] = species on record: Rattus norvegicus; experiment: Toxicity in Wistar rat chronic constriction injury model at 1 nmol, it measured 7 days post CCI challenge; format: organism-based; conditions: in vivo, icv_or_intrathecal, 168 h
Rattus norvegicus [7] = species on record: Rattus norvegicus; experiment: Antinociceptive activity in Wistar rat at 0.1 to 11 nmol, it after 30 mins to 2 hrs by tail flick test; format: functional, organism-based
Rattus norvegicus [8] = experiment: Toxicity in Wistar rat assessed as death at 9.5 nmol, iv; format: organism-based; conditions: in vivo
Rattus norvegicus [9] = experiment: Antiallodynic effect in Wistar rat chronic constriction injury model assessed as tolerance to neuropathic pain at 1 nmol, it qd for 6 days administered from 7 days post CCI challenge to day 13 by Von Frey test; format: functional, organism-based
Outline: (§5)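 CCI Wistar rats received once-daily i.t. injections (morphine 3.5 nmol, hybrids 1 nmol, in water for injection) from day 7 to day 13 after CCI. Von Frey and 5 °C cold plate tests were run 30 min after each dose. Data are %MPE and AUC, 12-16 rats/group, ANOVA with Bonferroni.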

Rattus norvegicus [10] = experiment: Antiallodynic effect in Wistar rat chronic constriction injury model assessed as tolerance to neuropathic pain at 1 nmol, it qd for 6 days administered from 7 days post CCI challenge to day 13 by cold plate test; format: functional, organism-based; outline: as §5
Rattus norvegicus [11] = experiment: Antiallodynic effect in it dosed Wistar rat measured 7 days post CCI challenge by Von Frey test; format: functional; outline: as §2
Rattus norvegicus [12] = experiment: Antinociceptive activity in it dosed Wistar rat after 30 mins by tail flick test; format: functional; outline: as §3
Rattus norvegicus [13] = species on record: Rattus norvegicus; experiment: Selectivity ratio of Ki for rat brain DOR to Ki for rat brain MOR
Rattus norvegicus [14] = experiment: Toxicity in Wistar rat assessed as seizures at 9.5 nmol, iv; format: organism-based; conditions: in vivo
Rattus norvegicus [15] = species on record: Rattus norvegicus; experiment: Antinociceptive activity in Wistar rat at 0.1 nmol, it after 30 mins by tail flick test; format: functional; outline: as §3
Rattus norvegicus [16] = experiment: Reduction of hyperalgesia in it dosed Wistar rat measured 7 days post CCI challenge by cold plate test; format: functional; outline: as §1
Rattus norvegicus [17] = species on record: Rattus norvegicus; experiment: Toxicity in Wistar rat chronic constriction injury model at 11 nmol, it measured 7 days post CCI challenge; format: organism-based; conditions: in vivo, icv_or_intrathecal, 168 h
Rattus norvegicus [18] = experiment: Antiallodynic effect in Wistar rat chronic constriction injury model assessed as cross tolerance developement pretreated with morphine at 3.5 nmol, it qd for 6 days administered from 7 days post CCI challenge to day 13 measured 30 mins post compound challenge by Von Frey test; format: functional, organism-based; outline: as §4

Cc1cc(O)cc(C)c1C[C@H](N)C(=O)N[C@H](CCCNC(=N)N)C(=O)N[C@H]1Cc2ccccc2CN(CCC(=O)N(C)Cc2ccccc2)C1=O
Activity (Rattus norvegicus [1]): Active | MPE (Rattus norvegicus [2]): 80% | MPE (Rattus norvegicus [3]): 30% | Activity (Rattus norvegicus [4]): inactive | Activity (Rattus norvegicus [5]): Active | Activity (Rattus norvegicus [6]): Non-toxic | Activity (Rattus norvegicus [7]): Active | Activity (Rattus norvegicus [8]): Non-toxic | Activity (Rattus norvegicus [9]): Active | Activity (Rattus norvegicus [10]): Active | ED50 (Rattus norvegicus [11]): 0.24 nmol | ED50 (Rattus norvegicus [12]): 2.78 nmol | Ratio Ki (Rattus norvegicus [13]): 3.5 | Activity (Rattus norvegicus [14]): Non-toxic | MPE (Rattus norvegicus [15]): 8.9% | ED50 (Rattus norvegicus [16]): 0.34 nmol | Activity (Rattus norvegicus [17]): Toxic | Activity (Rattus norvegicus [18]): inactive
